Assay results: PubChem BioAssay
Inconclusive results are not listed.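 The calls were made as follows, unless noted: active = viability at or below 27.92% in each of two runs, the all-compound median minus 4 SD; inconclusive = no clear call, values can overlap the other calls; inactive = the rest.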

Columns and labels:
[1] = OD615 S. cerevisiae growth inhibition, permissive medium, pilot counter-assay, permissive growth control for S. cerevisiae lifespan shortening project (AID 705;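 active = growth inhibition above 25% in both replicates, a cutoff set 3 SD above the mean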); conditions: OD615, 24 h, at 10 µM, hits give high values
Procedure, shortened: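 Material: engineered DeaD yeast; compound dosing: one dose 10 µM, DMSO 0.25% final; measure: yeast growth inhibition indicated by reduced 24 h OD615; detection: OD615 turbidity read; incubation: cells pre-grown 4 h, then 24 h compound exposure, 30 °C humidified; medium: permissive synthetic complete medium with raffinose and galactose carbon sources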

[2] = Restrictive medium S. cerevisiae growth inhibition, OD615, pilot screen of yeast lifespan reduction project, restrictive growth control (AID 706;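 active = growth inhibition above a set limit, 3 SD over mean compound inhibition, in both replicates, cut at about 43% in these data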;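 also: modified DeaD lifespan yeast strain shifted to restrictive glucose medium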); conditions: OD615, 48 h, at 10 µM, hits give high values
Procedure, shortened: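 material = engineered S. cerevisiae DeaD strain | medium = glucose-based CSMM-D restrictive medium | times = 4 h pre-incubation, 48 h exposure at 30 °C | technique = OD615 absorbance reading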

[3] = viability gain of MRP-1-high H69AR cells under doxorubicin, pilot screen, MRP-1 activator project, CellTiter-Glo, duplicate (AID 807;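 active = viability increase at or above a cutoff of the median across tested compounds plus 3 SD, cut at about 8.5% in these data, passing the limit was not always enough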;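 also: compound pretreatment 18-22 h then 72 h combined with doxorubicin; 0% = doxorubicin alone and 100% = vehicle without doxorubicin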); conditions: H69AR viability with doxorubicin, CellTiter-Glo luminescence; at 10 µM; hits give high values
[4] = growth suppression of beta-catenin knockout HCT116, pilot screen, human colon tumor cells (AID 823;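 active = cell viability at or below a set limit in both duplicate runs, the limit being the all-compound median minus 4 SD, cut at about 23% in these data, passing the limit was not always enough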;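 also: 0% = wells killed by 20 µM Hyamine and 100% = untreated DMSO cell wells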); conditions: CellTiter-Glo, 60 h, at 10 µM, hits give low values
[5] = growth suppression of PTEN-deleted HCT116, pilot screen, cell-based, HCT116 clonal line, CellTiter-Glo (AID 824); conditions: 60 h, at 10 µM, hits give low values;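 also: 0% = 20 µM Hyamine control and 100% = vehicle cell control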
[6] = inhibitors of the yeast RAM network, pilot screen, dse1pr::URA3 reporter, 5-FOA selection (AID 869;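 active = inhibition over a set limit, the all-compound mean plus 3 SD, in both replicate runs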;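 also: 0% = DMSO wells with no growth and 100% = 10 µM 1-NA-PP1 with full growth; RAM network block rescues cells from 5-FOA so hits raise OD615 growth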); conditions: S. cerevisiae dse1pr::URA3 5-FOA growth, OD615, 2 d; at 10 µM; hits give high values; strain carries analog-sensitive mutant Cbk1 kinase
[7] = RAM signaling pathway blockade in yeast – S. cerevisiae, Pdr1DBD-CYC8 efflux-inhibited sensitized strain, primary screen (AID 1298;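 active = RAM network inhibition above 8.4% in each of two replicates, 3 SD over the compound average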;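 also: 0% = DMSO untreated cells without growth and 100% = 10 µM 1-NA-PP1 full growth; higher means more yeast growth rescued from 5-FOA killing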); conditions: S. cerevisiae cbk1-as DSE1-URA3 strain, 5-FOA growth OD615, 2 d; at 50 µM; hits give high values

CCC(=O)N1CCc2cc(Br)cc(S(=O)(=O)NCCN3CCOCC3)c21
inactive: growth inhibition [1] -4.99% | growth inhibition [2] -8.08% | viability increase [3] 0.03% | viability [4] 101% | viability [5] 98.4% | inhibition [6] 1.71% | RAM network inhibition [7] 1.49%

O=C(CC1Oc2ccccc2NC1=O)NCc1ccccc1 (centres undefined)
inactive: growth inhibition [1] 0.945% | growth inhibition [2] -4.32% | viability increase [3] -0.93% | viability [4] 105% | viability [5] 100% | inhibition [6] 3.42% | RAM network inhibition [7] 4.73%

CC(C)OC(=O)c1nnc(Cc2ccc(Cl)cc2)o1
inactive: growth inhibition [1] -6.46% | growth inhibition [2] 9.87% | viability increase [3] 0.7% | viability [4] 102% | viability [5] 102% | inhibition [6] -0.06% | RAM network inhibition [7] 1.93%

CCOC(=O)N1CCC(N2C(=O)c3ccccc3C2=O)CC1
inactive: growth inhibition [1] -1.78% | growth inhibition [2] -3.71% | viability increase [3] 0.37% | viability [4] 102% | viability [5] 98.8% | inhibition [6] 1.98% | RAM network inhibition [7] -0.31%

COC(=O)C1=CN(CCCN2CCCC2=O)C=C(C(=O)OC)C1c1ccccc1C(F)(F)F
inactive: growth inhibition [1] -10% | growth inhibition [2] 1.3% | viability increase [3] -6.27% | viability [4] 39.6% | viability [5] 35.7% | inhibition [6] 0.125% | RAM network inhibition [7] 1.94%

COC(=O)c1ccc(Nc2cc(C)nc3nc(C)nn23)cc1
inactive: growth inhibition [1] -10.5% | growth inhibition [2] -4.57% | viability increase [3] -2.65% | viability [4] 97.3% | viability [5] 94.6% | inhibition [6] 1.67% | RAM network inhibition [7] 0.77%

COc1ccccc1CNS(=O)(=O)c1ccc2c(c1)oc(=O)n2C
inactive: growth inhibition [1] -4.47% | growth inhibition [2] -0.685% | viability increase [3] -0.99% | viability [4] 101% | viability [5] 86.7% | inhibition [6] 0.795% | RAM network inhibition [7] 0.32%

NC(=O)C1(N2CCCCC2)CCN(C(=O)c2cccs2)CC1
inactive: growth inhibition [1] -8.17% | growth inhibition [2] -16.6% | viability increase [3] 0.57% | viability [4] 105% | viability [5] 92.3% | inhibition [6] 0.955% | RAM network inhibition [7] 1.19%

Cc1ccc2c(c1)c1cccc3c1n2CCN3CCC(N)=O
inactive: growth inhibition [1] 4.29% | growth inhibition [2] 6.53% | viability increase [3] 1.41% | viability [4] 87.4% | viability [5] 87.2% | inhibition [6] 3.32% | RAM network inhibition [7] 9.34%

CC(C)C(=O)Nc1ccc(Nc2ccccc2)cc1
inactive: growth inhibition [1] -3.29% | growth inhibition [2] -8.34% | viability increase [3] 0.79% | viability [4] 105% | viability [5] 104% | inhibition [6] 0.87% | RAM network inhibition [7] 2.52%

CCCCNC(=O)CC1Nc2ccccc2NC1=O (centres undefined)
inactive: growth inhibition [1] 5.04% | growth inhibition [2] 4.59% | viability increase [3] -2.91% | viability [4] 113% | viability [5] 93% | inhibition [6] 0.83% | RAM network inhibition [7] 5.83%

CCOC(=O)c1sc(NC(=O)c2ccc(Cl)s2)cc1C
inactive: growth inhibition [1] -0.47% | growth inhibition [2] -4.72% | viability increase [3] 0.81% | viability [4] 105% | viability [5] 94.9% | inhibition [6] 2.33% | RAM network inhibition [7] 5.22%

CCOC(=O)c1ccc(NC2c3ccccc3C(=O)N2c2cccnc2)cc1 (centres undefined)
inactive: growth inhibition [1] 0.43% | growth inhibition [2] 1.2% | viability increase [3] -3.72% | viability [4] 65.5% | viability [5] 67.6% | inhibition [6] 0.67% | RAM network inhibition [7] 2.21%

Cc1occc1C(=O)NCc1ccc2c(c1)OCO2
inactive: growth inhibition [1] -7.06% | growth inhibition [2] 3.86% | viability increase [3] 0.84% | viability [4] 101% | viability [5] 99.2% | inhibition [6] 1.78% | RAM network inhibition [7] 1.93%

c1ccc(OCCSc2ncnc3nc[nH]c23)cc1
inactive: growth inhibition [1] 3.62% | growth inhibition [2] 15.4% | viability increase [3] -0.26% | viability [4] 93.3% | viability [5] 87.4% | inhibition [6] 1.73% | RAM network inhibition [7] 3.23%

COc1cccc(N2CCN(C(=O)C3CCCN(S(=O)(=O)c4cnc[nH]4)C3)CC2)c1 (centres undefined)
inactive: growth inhibition [1] 11.1% | growth inhibition [2] 8.66% | viability increase [3] 0.99% | viability [4] 97% | viability [5] 93% | inhibition [6] -0.27% | RAM network inhibition [7] -0.88%

COC(=O)c1ccc(NC(=O)c2cccc(OC)c2)cc1
inactive: growth inhibition [1] -1.57% | growth inhibition [2] 7.93% | viability increase [3] 1.59% | viability [4] 69.9% | viability [5] 80.7% | inhibition [6] 0.875% | RAM network inhibition [7] 8.05%
